The results in this text go back to PubChem BioAssay.

The nature of experiment [1]: nonspecific flux increase, KCNQ1-free cells – parental CHO cells, counter-screen for KCNQ1 potentiator project (AID 493006;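 active = duplicate-averaged activation above buffer control mean plus 5 SD of those controls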;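 as to activation: fluorescence ratio of max minus min over baseline after K+ and Tl+ depolarization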). The conditions noted are these: parental CHO-K1 cells, FluxOR thallium flux, at 10 µM; active compounds read high. Put shortly: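 Assay system: parental CHO-K1 cells lacking KCNQ1, loaded with FluxOR thallium dye; timing: dye 90 min RT, compound 20 min RT; signal: kinetic thallium-flux fluorescence; repeats: duplicate wells per compound, percent values averaged; benchmarks: buffer and R-L3 controls; reagent: Potassium/thallium depolarization pulse; read-out: fluorescence change ratio scaled 0% buffer, 100% R-L3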
For orientation: A counterscreen serves to expose hits that act by an unwanted route or on another target.

Experiment [2] deals with Potassium voltage-gated channel subfamily KQT member 1 (Homo sapiens) (UniProt P51787). Description: enhancement of KCNQ1 channel thallium flux – FluxOR thallium flux, CHO cells, duplicates, confirmation (AID 493007).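 As to outcome: cells depolarized by a potassium plus thallium sulfate stimulus after compound.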 As to conditions: KCNQ1 cell line, FluxOR thallium flux fluorescence, at 10 µM; active compounds read high, % of reference activator effect, buffer zero. The method in brief: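 material = CHO cells stably expressing the KCNQ1 potassium channel | repeats = duplicate wells per compound | measure = percent activation between buffer and R-L3 responses | signal = FluxOR thallium-flux fluorescence, kinetic read | schedule = FluxOR dye loading 90 min, compound exposure 20 min, room temperature | control set = buffer and R-L3 controls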

For experiment [3], the target named is Potassium voltage-gated channel subfamily KQT member 2 (Rattus norvegicus) (UniProt O88943). Nature of the experiment: KCNQ2 thallium flux enhancement – KCNQ2-CHO-K1 cells, selectivity assay for KCNQ1 potentiator project (AID 493009;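 active = mean duplicate potentiation above the buffer control mean plus 5 SD of buffer wells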;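 also: assay conditions were tuned for KCNQ1 rather than KCNQ2 modulators; signal is max minus min fluorescence divided by baseline after thallium stimulus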). The conditions noted are these: FluxOR thallium flux fluorescence, at 10 µM; active compounds read high, scaled: buffer 0, activator control 100.

The target in experiment [4] is Potassium voltage-gated channel subfamily KQT member 1 (Homo sapiens) (UniProt P51787). Description: KCNQ1 activators by electrophysiology – IonWorks patch clamp, KCNQ1-CHO cells, orthogonal assay for KCNQ1 potentiator project, confirmation (AID 493184;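 active = current rise at least 3 SD above the untreated control mean in each of two repeat wells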). As to conditions: automated patch clamp current, at 10 µM; active compounds read high. Put shortly:
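Assay system – CHO cells carrying KCNQ1 · Medium – pH 7.4 external bath · Probe or stimulus – depolarizing pulse to +40 mV from -90 mV · Compound dosing – one dose, 10 µM final · Measured by – automated perforated-patch electrophysiology · Measure – % potentiation of steady-state current relative to pre-compound · Repeats – two replicates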
A general note: The patch-clamp technique gives a direct electrical read-out from membranes.

Molecules are shown by their SMILES. Active and inactive are the calls of the source.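 The calls were made as follows, unless noted: active = potentiation averaged over duplicate wells exceeding buffer-only control mean by more than 3 SD; inactive = the rest.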

Chain of Potassium voltage-gated channel subfamily KQT member 1 (Homo sapiens) (P51787 whole entry, looked up): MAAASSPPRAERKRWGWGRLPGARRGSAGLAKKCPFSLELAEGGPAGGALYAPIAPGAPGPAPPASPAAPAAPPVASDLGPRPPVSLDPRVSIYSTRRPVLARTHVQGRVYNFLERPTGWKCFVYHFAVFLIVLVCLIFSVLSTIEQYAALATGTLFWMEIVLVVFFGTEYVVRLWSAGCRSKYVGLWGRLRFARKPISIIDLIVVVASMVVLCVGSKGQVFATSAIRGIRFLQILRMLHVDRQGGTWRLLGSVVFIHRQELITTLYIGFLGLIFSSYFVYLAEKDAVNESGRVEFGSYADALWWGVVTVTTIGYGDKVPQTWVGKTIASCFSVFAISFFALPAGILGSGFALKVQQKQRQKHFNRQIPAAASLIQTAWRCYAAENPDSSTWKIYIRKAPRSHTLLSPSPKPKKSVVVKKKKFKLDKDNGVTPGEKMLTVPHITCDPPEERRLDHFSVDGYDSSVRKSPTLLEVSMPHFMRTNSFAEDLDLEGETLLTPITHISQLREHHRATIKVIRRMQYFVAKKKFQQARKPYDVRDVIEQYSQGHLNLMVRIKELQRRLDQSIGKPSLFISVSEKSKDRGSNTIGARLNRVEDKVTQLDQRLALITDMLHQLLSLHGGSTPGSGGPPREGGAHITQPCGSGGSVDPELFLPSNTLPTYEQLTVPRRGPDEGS
Chain of Potassium voltage-gated channel subfamily KQT member 2 (Rattus norvegicus) (O88943 whole entry, looked up): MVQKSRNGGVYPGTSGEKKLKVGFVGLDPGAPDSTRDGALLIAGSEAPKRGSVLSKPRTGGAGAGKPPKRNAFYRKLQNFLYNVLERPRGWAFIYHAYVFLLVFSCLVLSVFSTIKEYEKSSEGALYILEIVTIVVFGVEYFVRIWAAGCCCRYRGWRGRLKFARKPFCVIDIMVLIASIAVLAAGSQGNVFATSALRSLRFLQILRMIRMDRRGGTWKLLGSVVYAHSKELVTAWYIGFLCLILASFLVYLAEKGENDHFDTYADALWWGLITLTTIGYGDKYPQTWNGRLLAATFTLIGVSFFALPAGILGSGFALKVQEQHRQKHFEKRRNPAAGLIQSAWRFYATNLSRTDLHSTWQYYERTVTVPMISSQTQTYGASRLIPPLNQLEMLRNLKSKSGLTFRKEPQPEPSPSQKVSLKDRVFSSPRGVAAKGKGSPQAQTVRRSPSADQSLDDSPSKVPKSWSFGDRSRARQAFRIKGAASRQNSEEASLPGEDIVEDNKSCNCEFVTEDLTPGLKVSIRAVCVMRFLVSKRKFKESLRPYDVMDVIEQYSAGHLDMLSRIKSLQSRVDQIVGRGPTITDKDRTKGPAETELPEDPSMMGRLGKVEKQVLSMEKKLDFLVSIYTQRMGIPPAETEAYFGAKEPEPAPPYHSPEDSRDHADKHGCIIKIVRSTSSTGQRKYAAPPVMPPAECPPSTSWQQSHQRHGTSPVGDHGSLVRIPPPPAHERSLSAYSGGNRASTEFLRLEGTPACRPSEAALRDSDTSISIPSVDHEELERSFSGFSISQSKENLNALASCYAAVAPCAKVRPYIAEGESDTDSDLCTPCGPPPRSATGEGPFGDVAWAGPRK

As to `O=C1c2cccc3cccc(c23)C(=O)N1c1cccc(O)c1`, the outcome in experiment [1], in experiment [2], in experiment [3] and in experiment [4] was inactive.
With `O=C(NC(=S)N(CC1CCC1)CC1CCCO1)c1cccc([N+](=O)[O-])c1` (configuration not stated), the activation in experiment [1] is 224% (active). Besides, the potentiation in experiment [2] is 74.5% (active); in experiment [3], 216% (active). Further, the outcome in experiment [4] was inactive.
Taken in the same sequence, the figures for `ON/C=N/C(=S)Nc1ncc(C(F)(F)F)cc1Cl` were 264% (active), 69% (active), 218% (active) and “inactive”.
Turning to `O=[N+]([O-])c1ccc(/C([O-])=C(/C(=S)NCc2ccco2)[n+]2ccccc2)cc1`, the outcome in experiment [1], in experiment [2], in experiment [3] and in experiment [4] was inactive.
As for `COc1ccc(OC)c(NC(=O)C(=O)NNC(=O)COc2ccc(Br)cc2C)c1`, the activation in experiment [1] was 520% (active). Moreover, the potentiation is 346% (active) in experiment [2] and 614% (active) in experiment [3]. Further, the result in experiment [4] was inactive.
With `Cc1cccc(C)c1NC(=S)NC(=O)c1ccc(Br)o1`, the activation in experiment [1] was 394% (active). The potentiation in experiment [2] is 122% (active); in experiment [3], 412% (active). For the same compound, the result in experiment [4] was inactive.
As to `Nc1nonc1C(=O)NCCN=Cc1cc(Cc2ccccc2)cc(Br)c1O`, the outcome in experiment [1], in experiment [2], in experiment [3] and in experiment [4] was inactive.
With `CCc1ccc(-c2c(C)sc(NC(C)=O)c2C(N)=O)cc1`, the outcome in experiment [1], in experiment [2], in experiment [3] and in experiment [4] was inactive.
`CCOC(=O)c1ccc(-c2ccc(C3Nc4ccccc4C(=O)N3O)o2)cc1` (configuration not stated): the result in experiment [1], in experiment [2], in experiment [3] and in experiment [4] was inactive.
For `COc1ccc(/C=C2\SC(=O)NC2=S)cc1OC`, the activation in experiment [1] is 154% (active). Further, the values for the potentiation in experiment [2] and in experiment [3] were 34% (active) and 191% (active), respectively. The outcome in experiment [4] was inactive.
Turning to `Fc1ccc2nc(Nc3nc4c(F)cccc4s3)sc2c1`, in experiment [1], the activation was 144% (active). Besides, the potentiation in experiment [2] is 69.5% (active); in experiment [3], 180% (active). In experiment [4], the result was inactive.
Regarding `CCOc1ccccc1NC(=S)NC(=O)c1ccco1`, the activation in experiment [1] was 172% (active). In addition, the potentiation in experiment [2] was 35% (active); in experiment [3], 184% (active). In addition, the result in experiment [4] was inactive.
Take `COc1ccc(CNC(=O)C2CC(c3cccc(OC)c3)=NO2)cc1` (configuration not stated): the outcome in experiment [1], in experiment [2], in experiment [3] and in experiment [4] was inactive.
`CCOC(=O)c1sc(NN=C(C(=O)OC)C(=O)OC)c(C(=O)OCC)c1C`: in experiment [1], the activation was 185% (active). The potentiation in experiment [2] is 74.5% (active); in experiment [3], 208% (active). For the same compound, in experiment [4], the result was inactive.
For the compound `N#CC1=C(Nc2ccccc2)SC=C(c2ccc(Br)cc2)N=C1N1CCOCC1`, the result in experiment [1], in experiment [2], in experiment [3] and in experiment [4] was inactive.
Consider `O=c1c2cc(Br)ccc2nc(-c2ccc([N+](=O)[O-])cc2)n1O`, for which the activation in experiment [1] was 346% (active). The results for the potentiation in experiment [2] and in experiment [3] were 147% (active) and 410% (active), respectively. Moreover, in experiment [4], the outcome was inactive.
In the case of `Cc1ccc(C(=O)Nc2nc3ccccc3c(=O)s2)cc1`, in experiment [1], the activation was 186% (active). Further, the potentiation in experiment [2] was 35.5% (active); in experiment [3] it was 216% (active). In addition, the outcome in experiment [4] was inactive.
Taken in the same sequence, the figures for `Oc1c(N=NC(=S)Nc2ccccc2F)c2ccccc2n1Cc1ccccc1Cl` were 180% (active), 81.5% (active), 210% (active) and “inactive”.
Taken in the same sequence, the figures for `CC1=NN(C(N)=S)C(=O)C1N=Nc1cccc(Cl)c1C` (configuration not stated) were 1010% (active), 665% (active), 1230% (active) and “inactive”.
In the case of `Fc1ccc2nc(Nc3nc4c(F)cc(F)cc4s3)sc2c1`, the activation in experiment [1] was 165% (active). The potentiation is 74% (active) in experiment [2] and 210% (active) in experiment [3]. For the same compound, the result in experiment [4] was inactive.
On to `O=C(CNc1ccc2c(c1)OCO2)N/N=C\c1cn(Cc2ccccc2)c2ccccc12`, for which the outcome in experiment [1], in experiment [2], in experiment [3] and in experiment [4] was inactive.
As to `CC1CCN(C(=S)NC(=O)c2cccs2)CC1`, the activation in experiment [1] is 143% (active). In addition, the potentiation in experiment [2] was 28.5% (active); in experiment [3], 186% (active). Further, in experiment [4], the result was inactive.
In the case of `CCCCNC(=S)NC(=O)c1ccc([N+](=O)[O-])cc1`, in experiment [1], the activation is 168% (active). Besides, the potentiation was 29% (active) in experiment [2] and 190% (active) in experiment [3]. Moreover, the result in experiment [4] was inactive.
Regarding `Cc1cc(Cl)ccc1OCc1n[nH]c(=S)n1C1CCCCC1`, the activation in experiment [1] is 190% (active). Moreover, the potentiation in experiment [2] is 129% (active); in experiment [3] it was 212% (active). In addition, in experiment [4], the outcome was inactive.
Take `CCN(c1ccccc1)S(=O)(=O)c1ccc(OC)c(NC(=O)COc2ccc(C(C)=O)cc2)c1`: the result in experiment [1], in experiment [2], in experiment [3] and in experiment [4] was inactive.
Consider `Cc1ccc2nc(N3CCN(Cc4ccc(F)cc4)C3=O)c(C)cc2c1`, for which the outcome in experiment [1], in experiment [2], in experiment [3] and in experiment [4] was inactive.
As to `CCCN1C(=O)/C(=C/c2ccc(C)s2)NC1=S`, the activation in experiment [1] was 395% (active). In addition, the potentiation in experiment [2] was 194% (active); in experiment [3] it was 412% (active). Also, the result in experiment [4] was inactive.
With `O=[N+]([O-])c1ccc(/C=C/C2=NN(c3ccccc3)C(c3ccco3)C2)o1` (configuration not stated), the result in experiment [1], in experiment [2], in experiment [3] and in experiment [4] was inactive.
